# The campaign covered roughly 360,000 compounds. About 5,400 (1.5%) were called active. The list comes from a sample in which actives are over-represented; it also holds similar structures and randomly drawn compounds. Unmarked numbers belong to inactive results.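 Rule for the calls: active = inhibition above a per-plate cutoff, the mean inhibition of test compounds on that plate plus 3 SD (cut at about 49% in these data); inactive = the rest.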
# Target: Trace amine-associated receptor 1 (Homo sapiens) (UniProt Q96RJ0)
# Assay: blockers of beta-PEA-driven TAAR1 calcium signal – Fluo-8 calcium fluorescence, CHO RD-HGA16 cells, primary screen (AID 624466);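 note: 0% = DMSO plus EC80 beta-PEA response and 100% = DMSO alone without agonist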
# Conditions: CHO RD-HGA16 TAAR1, Fluo-8 calcium fluorescence, antagonist; at 3 µM; active compounds read high
# Outline: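 System: CHO RD-HGA16 cells bearing hTAAR1. Reagent: EC80 β-phenethylamine stimulus. Schedule: seeding 17-24 h prior, 75-min 37 °C, 30-min RT dye loading. Signal: Fluo-8 intracellular calcium dye fluorescence, real-time kinetic reads. Read-out: % inhibition from peak post-agonist over basal fluorescence ratio. Benchmarks: vehicle wells and EC80 agonist wells. Replicates: n of 1.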
# Chain of Trace amine-associated receptor 1 (Homo sapiens) (Q96RJ0 whole entry, looked up): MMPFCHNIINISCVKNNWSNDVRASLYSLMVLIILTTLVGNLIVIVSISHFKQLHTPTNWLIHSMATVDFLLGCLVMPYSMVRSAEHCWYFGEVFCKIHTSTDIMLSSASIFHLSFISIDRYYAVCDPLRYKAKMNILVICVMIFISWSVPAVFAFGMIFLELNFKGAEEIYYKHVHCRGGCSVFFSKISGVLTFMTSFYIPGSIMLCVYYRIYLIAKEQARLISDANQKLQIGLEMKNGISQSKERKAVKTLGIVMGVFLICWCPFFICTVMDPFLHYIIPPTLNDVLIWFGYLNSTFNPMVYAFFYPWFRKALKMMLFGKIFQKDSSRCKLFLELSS
row,SMILES,inhibition
1,COc1ccc(-c2ccccc2C2Cc3nnccc3CN2C(=O)Nc2ccccc2)cc1 (stereo not drawn),-11.4%
2,CN=C(NC#N)NCCSCc1nc[nH]c1C,-15.6%
3,COc1ccc(C(=O)CCC(=O)Nc2cccnc2)c(OC)c1,-6.73%
4,Fc1ccc(/C=N/Nc2nc(-c3cccnc3)nc3ccccc23)cc1,55.8% (active)
5,O=S1(=O)c2c(cccc2N2CCCCC2)O[C@H](COCc2ccccc2)CN1C1CC1,51.8% (active)
6,C[C@H]1CN([C@@H](C)CO)C(=O)CCCn2nncc2CO[C@@H]1CN(C)C(=O)Nc1ccc(N2CCN(C)CC2)cc1,5.42%
7,C=CCC[C@H](Cc1ccc(F)cc1)C(=O)OC[C@H](C)NC(=O)[C@H](CC=C)CC(=O)N(CCO)Cc1ccccc1,55.4% (active)
8,CCCCNC(=O)CSc1nc2ccc(NC(=O)CSc3nnc(N)s3)cc2s1,14.2%
9,Cc1cc(C)c2cc(C#N)c(N3CCNCC3)nc2c1,76.6% (active)
10,Cn1c(=O)c2c(ncn2CC(=O)N/N=C/c2cn[nH]c2-c2ccc(F)cc2)n(C)c1=O,2.24%
11,O=C(NC1CCCCC1)C(c1cc2ccccc2o1)n1c(=O)c(-c2ccco2)nc2ccccc21 (stereo not drawn),-22.4%
12,O=C(NC1CC1)C1=C[C@H](c2c[nH]c3ccccc23)C[C@H](OCc2ccc(CO)cc2)O1,-9.17%
13,C/C(=N/Nc1nc(-c2ccccc2)c(CC(=O)O)s1)c1ccccc1,24.8%
14,CC(C)(C)C(=O)Nc1ccc(C(=O)N/N=C/c2ccccc2OC(=O)c2ccc(Cl)cc2Cl)cc1,26.4%
15,COc1ccc(NC(=O)C2=C(C)NC(=O)NC2c2ccccc2[N+](=O)[O-])cc1 (stereo not drawn),1.55%
16,COc1ccccc1CCNS(=O)(=O)c1cn(C)nc1C,-36.9%
17,CC(C)C[C@H]1CNC(=O)C(=O)N1C[C@H]1CCCN1C[C@H](Cc1ccc(O)cc1)N1C[C@H](CC(C)C)N(CC2CCCCCC2)C(=O)C1=O,6.77%
18,COc1ccc(-c2nc3cnccn3c2NC2CCCCC2)cc1-c1cccc(Cl)c1,-50.3%
19,COC(=O)c1c(-c2ccc(OC)cc2)c2c(c3c4ccccc4n(S(=O)(=O)c4ccc(C)cc4)c13)C(=O)N(C)C2,-15.3%
20,COc1cccc(-c2cnc3c(NC(C)=O)cc(-c4cccc(NC(C)=O)c4)cn23)c1,33.8%
21,NC(=O)c1oc2ccccc2c1NC(=O)CS(=O)(=O)c1ccccc1,-13.1%
22,Cc1c(C(=O)NCc2ccccc2)cnn1-c1ccccc1,-4.01%

row,SMILES,inhibition
1,CCOc1ccc(OCc2ccc(C(=O)Nc3cccc(C)n3)o2)cc1,16.1%
2,Cc1cc(/C=N/NC(N)=O)c(C)n1C1CCCCC1,-23.7%
3,CC(C)(C)NC(=O)CN(C(=O)c1csnn1)c1ccccc1-c1ccccc1,5.99%
4,COc1ccc(N(CC(=O)N/N=C/c2cccs2)S(=O)(=O)c2ccc(OC)c(OC)c2)cc1,69.2% (active)
5,O=C(Nc1cccc(S(=O)(=O)N2CCCCC2)c1)c1cncc(Br)c1,28.2%
6,CN1C(=O)CN2CCc3ccccc3C2c2cc(Cl)ccc21 (stereo not drawn),-4.12%
7,C=CC[C@]12C[C@@]3(O[C@H](c4ccc(C(F)(F)F)cc4)N=C3C[C@H](c3ccc(OC)cc3)[C@H]1C)N(C1CCN(Cc3ccccc3)CC1)C2=O,-52.6%
8,C=CCC[C@H](CCCCC)OC(=O)/C=C/[C@H](O)[C@@H](O)C[C@@H](O)CC=C,-19.3%
9,O=C(NCCN1CCOCC1)/C(=C/c1ccc(F)cc1)NC(=O)c1ccccc1,1.45%
10,CC(=O)N1C[C@@H](CO)[C@@H](N(C)C(=O)C(C)(C)C)C[C@H]1c1ccccc1Br,-17.9%
11,O=C(Nc1ccc(F)cc1)C(CCc1ccccc1)N1CCN(CC(=O)N2CCCC2)CC1 (stereo not drawn),4.42%
12,CC(C)(C)n1nc(C2CC2)c(Br)c1NC(=O)c1ccccc1F,-16.1%
13,CC(=O)Nc1ccc(NC(=O)COC(=O)C2CCC(C(C)(C)C)CC2)cc1 (stereo not drawn),65.2% (active)
14,COc1cccc(NC(=O)COC(=O)/C=C/c2ccco2)c1,-14.3%
15,CC1(C(=O)Nc2cccnc2)Cc2c(-c3ccccc3)ccnc2O1 (stereo not drawn),-9.98%
16,CCCCNC(=O)C[C@@H]1C[C@@]2(C(=O)OCC)CCC=C2N(Cc2cccc3ccccc23)C1=O,-3.28%
17,COc1cc(NC(=O)C2=CC(c3ccco3)=NS(=O)(=O)N2C)cc(OC)c1OC,-8.05%
18,COC(=O)[C@@]12C[C@@H](CC(=O)NCCCCc3ccccc3)C(=O)N(Cc3ccccc3)C1=CCC(C)(C)C2,1.67%
19,CC(C)N(Cc1ccccc1)C(=O)COC(=O)c1cnccn1,-3.08%
20,CCC(C(=O)NCc1ccccc1)n1c(Cc2cc(F)cc(F)c2)nc2ccccc21 (stereo not drawn),-4.56%
21,C=CCn1c(SCc2cccc(F)c2)nc2cc(C(=O)N3CCC(C(N)=O)CC3)ccc2c1=O,62.7% (active)

# Source: PubChem BioAssay AID624466 (The Scripps Research Institute Molecular Screening Center, 2012)
